Source: PubChem BioAssay (several laboratories)
rCAG binder = binds r(CAG) RNA repeats; r(CAG) RNA repeat, TO-PRO-1 dye displacement fluorescence; inhibition, % at 3 µM; 370,000 compounds, 1.3% hits;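 active means inhibition above the plate cutoff, the mean of all test compounds on that plate plus 3 SD, cut at about 35% in these data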;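 further: 0% = DMSO alone and 100% = 100 µM mitoxantrone as full dye displacement; higher means more dye released from RNA so lower well fluorescence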
STEP inh = inhibitors of human striatal-enriched phosphatase STEP; P54829; recombinant STEP, OMFP fluorogenic substrate, fluorescence; inhibition, % at 20 µM; 360,000 compounds, 0.25% hits;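 active means inhibition at 20 µM, scaled per plate between control wells, above about 37%, limit read from the data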;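 further: 0% = DMSO with enzyme and substrate and 100% = substrate only without enzyme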
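Assay system: isolated STEP enzyme / Timing: 20 min at room temperature, dark / Doses: 20 µM, 1% DMSO / Technique: fluorescence intensity, excitation 480 nm, emission 540 nm / Reagent: fluorogenic phosphatase substrate OMFP at 25 µM final / Measure: percent inhibition scaled to no-enzyme and uninhibited-enzyme controls, plate-pattern corrected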
LMPTP inh = LMPTP (human) inhibition; P24666; inhibition, % at 20 µM; 360,000 compounds, 0.22% hits; recombinant LMPTP-A, OMFP fluorogenic substrate, fluorescence intensity;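 active means compounds that cut the enzyme signal by at least half of the control window in the single-dose screen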;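 further: plate controls were DMSO wells with enzyme plus substrate for no effect and substrate without enzyme for full effect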
Target sequence (P24666 whole entry, looked up): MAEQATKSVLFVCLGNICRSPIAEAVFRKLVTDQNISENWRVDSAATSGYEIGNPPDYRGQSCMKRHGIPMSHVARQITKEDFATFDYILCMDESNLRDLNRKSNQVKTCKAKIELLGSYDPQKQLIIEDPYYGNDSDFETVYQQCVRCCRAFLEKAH
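Assay system: LMPTP-A enzyme. Input: 0.625 nM LMPTP-A final. Probe or stimulus: 400 µM OMFP. Compound dosing: single 20 µM dose. Schedule: 50 min dark incubation at room temperature. Detection: fluorescence intensity of OMFP turnover product. Read-out: percent inhibition versus substrate-only and uninhibited controls. Benchmarks: no-enzyme low control, uninhibited high control.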
NadD block = NadD (S. aureus) enzyme inhibition. 360,000 compounds, 0.78% hits. inhibition, % at 20 µM. purified NadD enzyme, colorimetric absorbance read-out; in the data active means inhibition above about 26%
Scp-1 inhibitor = inhibitors of human Scp-1 phosphatase; Q9GZU7; Recombinant Scp1, phosphopeptide, malachite green phosphate absorbance; 340,000 compounds, 0.88% hits; AID 493091; inhibition, % at 20 µM;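 active means inhibition above about 50% at 20 µM, limit read from the data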;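 further: plate controls were DMSO wells with enzyme for no effect and wells lacking enzyme for full effect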
Target sequence (Q9GZU7 76-261 limits assumed): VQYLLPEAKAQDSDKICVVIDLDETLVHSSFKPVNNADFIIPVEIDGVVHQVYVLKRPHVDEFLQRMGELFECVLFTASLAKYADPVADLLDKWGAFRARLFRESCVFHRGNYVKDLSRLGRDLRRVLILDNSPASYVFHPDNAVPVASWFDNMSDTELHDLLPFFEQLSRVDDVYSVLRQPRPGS
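Assay system: SCP-1 catalytic fragment, aa 76-261 | Buffer or medium: Tris acetate buffer pH 5.5 with MgCl2 and Tween-20 | Compound: One concentration, 20 µM, with 1.0% DMSO | Also added: Phospho 17-mer peptide substrate | Signal: Absorbance at 630 nm | Incubation: 45 min enzyme reaction at room temperature | Measure: % inhibition of SCP-1 phosphate liberation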
* marks the source's active call; other numbers are inactive results; ! = a repeat was not active. An excerpt weighted towards active compounds, which were near 2.6% of everything screened.

Results for O=C1CC(=O)N(c2cccc(Br)c2)C(=O)N1 ?
rCAG binder: 16; STEP inh: -2; LMPTP inh: -1; NadD block: -5; Scp-1 inhibitor: -13

What do the screens show for `O=C(NCCN1CCC2(CC1)C(=O)NCN2c1ccccc1)c1ccc(F)cc1F`?
rCAG binder: 1

How did O=c1c2ccccc2nc(-c2cccs2)n1-c1ccccc1 do in these assays?
rCAG binder: -2; STEP inh: 0; LMPTP inh: 1; NadD block: -5; Scp-1 inhibitor: -3

What do the screens show for `O=C1NC(=O)[C@]2(Cc3ccccc3N3CCN(c4ccccc4)CC32)C(=O)N1Cc1ccccc1` (stereo not given in full)?
rCAG binder: 19; STEP inh: 3; LMPTP inh: 3; NadD block: 48*; Scp-1 inhibitor: -10

Results for CC(=O)N1c2ccccc2C(c2ccccc2)=NCC1C(=O)NCc1ccccc1 (stereo not given) ?
rCAG binder: 3

Results for N#Cc1ccc(NC(=S)N2Cc3ccc(Br)cc3-n3nncc3C2)cc1 ?
rCAG binder: 7

What do the screens show for `CCOC(=O)c1c(-n2c(C)cc(C=C3C(=O)NC(=S)NC3=O)c2C)sc2c1CCCC2`?
STEP inh: 3; LMPTP inh: 2; NadD block: 46*; Scp-1 inhibitor: 9

What do the screens show for `O=C(O)c1cccc2c1NC(C(=O)O)C1CC(Sc3ccccc3[N+](=O)[O-])C(Cl)C21` (stereo not given)?
rCAG binder: 100*; STEP inh: 98*; LMPTP inh: 79*; NadD block: 14; Scp-1 inhibitor: 56*

What do the screens show for `O=C(NCCN1CCC2(CC1)C(=O)NCN2c1ccccc1)c1cc(C(F)(F)F)ccc1C(F)(F)F`?
rCAG binder: -1

Results for Cc1cc(/C=C2\C(=O)NC(=O)N(c3cccc(F)c3)C2=O)c(C)n1-c1cc(C(=O)O)cc(C(=O)O)c1 ?
rCAG binder: 12; STEP inh: 9; LMPTP inh: 0; NadD block: -1; Scp-1 inhibitor: 39

Results for CC(C)(C)OC(=O)NCCCCC(N)[P+](=O)O (stereo not given) ?
rCAG binder: 3

How did Cc1cccc2nc(-c3ccccc3)c(-c3ccc(CN4CCC(n5c(=O)[nH]c6cc(Cl)ccc65)CC4)cc3)nc12 do in these assays?
rCAG binder: 13

How did CN(C)c1ccc(/C=C/c2cc[n+](C)c3ccccc23)cc1 do in these assays?
rCAG binder: 17; STEP inh: 16; LMPTP inh: 55*!; NadD block: 1; Scp-1 inhibitor: 12

How did CC[n+]1c(/C=C/C=C/c2ccc(N(C)C)cc2)sc2ccccc21 do in these assays?
rCAG binder: 18; STEP inh: 21; LMPTP inh: 90*; NadD block: -9; Scp-1 inhibitor: -7

Results for Cc1ccc(N2C(=O)NC(=O)/C(=C\c3cc(C)n(-c4sc5c(c4C#N)CCCC5)c3C)C2=O)cc1 ?
rCAG binder: 11; STEP inh: 3; LMPTP inh: 2; NadD block: 34*; Scp-1 inhibitor: 2

How did O=C1NC(=O)N(c2ccccc2)C(=O)/C1=C/c1ccc(Sc2ccccc2)o1 do in these assays?
STEP inh: 3; LMPTP inh: 1; NadD block: 37*; Scp-1 inhibitor: 4

Results for O=C(CNC(=O)OCc1ccccc1)NC(Cc1ccccc1)P(=O)(Oc1ccccc1)Oc1ccccc1 (stereo not given) ?
rCAG binder: 6

Results for O=C1NC(=S)NC(=O)C1=Cc1cccn1-c1ccc(O)cc1 ?
rCAG binder: 18; STEP inh: 3; LMPTP inh: 32; NadD block: 20; Scp-1 inhibitor: 56*

Results for CC[n+]1c(-c2ccccc2)c2cc(N)ccc2c2ccc(N)cc21 ?
rCAG binder: 25; STEP inh: 2; LMPTP inh: 72*; NadD block: 7; Scp-1 inhibitor: 5

Results for O=C1NC(=O)N(Cc2ccco2)C(=O)/C1=C/c1ccc(-c2cccc([N+](=O)[O-])c2)o1 ?
STEP inh: 39; LMPTP inh: 42; NadD block: 67*; Scp-1 inhibitor: 82*

How did CCn1nc(-c2cccs2)nc2c(=O)n(C)c(=O)nc1-2 do in these assays?
STEP inh: 65*; LMPTP inh: 63*; NadD block: 2; Scp-1 inhibitor: -7

Results for O=C(N/N=C/c1c(O)n(Cc2ccccc2)c(=O)[nH]c1=O)c1ccccc1O ?
rCAG binder: 81*; STEP inh: 5; LMPTP inh: -2; NadD block: 0; Scp-1 inhibitor: -10

Results for CN(C)c1ccc(/C=C/C=C/c2sc3ccccc3[n+]2C)cc1 ?
rCAG binder: 15; STEP inh: 4; LMPTP inh: 16; NadD block: -10; Scp-1 inhibitor: -4

Results for NC(N)=Nc1ccc2[nH]c3c(c2c1)C[C@@]1(O)[C@H]2Cc4ccc(O)c5c4[C@@]1(CCN2CC1CC1)[C@H]3O5 ?
STEP inh: -2; LMPTP inh: 12; NadD block: 8; Scp-1 inhibitor: 99*

Results for C[C@H]1OC[C@@H](C[N+](C)(C)C)O1 ?
rCAG binder: -1; STEP inh: 1; LMPTP inh: -3; NadD block: 15; Scp-1 inhibitor: 101*

How did O=C(O)c1cc[c]([Hg][Cl])cc1 do in these assays?
STEP inh: -3; LMPTP inh: -1; NadD block: 20; Scp-1 inhibitor: 96*

What do the screens show for `NC(=O)C1CCN(/C=C2\C(=O)NC(=O)N(Cc3ccco3)C2=O)CC1`?
rCAG binder: -1; STEP inh: 22; LMPTP inh: 9; NadD block: 2; Scp-1 inhibitor: 69*

What do the screens show for `NC(N)=N/N=C/c1cn(-c2ccccc2)nc1-c1cccs1`?
rCAG binder: 36*; STEP inh: 8; LMPTP inh: 4; NadD block: -2; Scp-1 inhibitor: -3

What do the screens show for `CCc1ccc(N2C(=O)NC(=O)/C(=C/c3cccn3CCOc3ccc(C)cc3)C2=O)cc1`?
rCAG binder: 10; STEP inh: 1; LMPTP inh: 0; NadD block: 18; Scp-1 inhibitor: -10

Results for Cc1ccc(N2Cc3ccccc3-n3nncc3C2)cc1 ?
rCAG binder: 2

How did C[CH2][Hg][S]c1ccccc1C(=O)O do in these assays?
rCAG binder: 0; STEP inh: 2; LMPTP inh: 2; NadD block: 10; Scp-1 inhibitor: 101*

Results for CN(C)c1ccc(/C=C2/C(=O)NC(=O)N(Cc3ccco3)C2=O)cc1 ?
rCAG binder: 26; STEP inh: 5; LMPTP inh: 2; NadD block: 12; Scp-1 inhibitor: 33

What do the screens show for `O=C1NC(=O)N(c2ccccc2)C(=O)/C1=C/c1ccoc1`?
rCAG binder: -8; STEP inh: 1; LMPTP inh: 1; NadD block: 1; Scp-1 inhibitor: 11
